Laboratory results: ChEMBL document CHEMBL5058577, “EUbOPEN Chemogenomics Library 2 (Multiplex)” (2022)

Test system: U2OS
Assay: Multiplex assay against U2OS
Format: toxicity, cell-based
Settings: human
How it was run: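 Live cells carried four stains from seeding: Hoechst33342, BioTracker Green Microtubule Cytoskeleton Dye, MitoTracker Red and Annexin V Alexa Fluor 680. They were imaged on a CQ1 microscope at 37°C and 5% CO2 after compound addition. Using CellPathfinder machine-learning gating, cells were split into Hoechst high-intensity objects or normal cells, normal cells into healthy, pyknosed or fragmented nuclei, and pyknosed cells into mitotic or apoptotic; tubulin, mitochondrial-mass and membrane-permeability phenotypes are per cents of healthy-nucleus cells.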

[1] = 12 h, 1 µM, compound concentration 1 uM, replicate 1
[2] = 12 h, 1 µM, compound concentration 1 uM, replicate 2
[3] = 12 h, 10 µM, compound concentration 10 uM, replicate 1
[4] = 12 h, 10 µM, compound concentration 10 uM, replicate 2
[5] = 24 h, 1 µM, compound concentration 1 uM, replicate 1
[6] = 24 h, 1 µM, compound concentration 1 uM, replicate 2
[7] = 24 h, 10 µM, compound concentration 10 uM, replicate 1
[8] = 24 h, 10 µM, compound concentration 10 uM, replicate 2
[9] = 48 h, 1 µM, compound concentration 1 uM, replicate 1
[10] = 48 h, 1 µM, compound concentration 1 uM, replicate 2
[11] = 48 h, 10 µM, compound concentration 10 uM, replicate 1
[12] = 48 h, 10 µM, compound concentration 10 uM, replicate 2

## N[C@](CC1c2ccccc2Oc2ccccc21)(C(=O)O)[C@H]1C[C@@H]1C(=O)O
[1]
  Population Apoptotic (%): 80%
  Population Fragmented Nuclei (%): 22%
  Population Healthy Nuclei (%): 67%
  Population Hoechst High Intensity Objects (%): 1%
  Population Membrane Permeable-Phenotype (%): 6%
  Population Mitochondria Different-Phenotype (%): 2%
  Population Mitotic Cells (%): 20%
  Population Normal (%): 98%
  Population Pyknosed Nuclei (%): 9%
  Population Tubulin-Different-Phenotype (%): 4%
  Total Cell Count: 218
[2]
  Population Apoptotic (%): 72%
  Population Fragmented Nuclei (%): 10%
  Population Healthy Nuclei (%): 79%
  Population Membrane Permeable-Phenotype (%): 1%
  Population Mitochondria Different-Phenotype (%): 8%
  Population Mitotic Cells (%): 27%
  Population Tubulin-Different-Phenotype (%): 3%
  Total Cell Count: 114
[3]
  Population Apoptotic (%): 84%
  Population Fragmented Nuclei (%): 18%
  Population Healthy Nuclei (%): 72%
  Population Hoechst High Intensity Objects (%): 3%
  Population Membrane Permeable-Phenotype (%): 5%
  Population Mitochondria Different-Phenotype (%): 3%
  Population Mitotic Cells (%): 16%
  Population Normal (%): 96%
  Population Pyknosed Nuclei (%): 8%
  Population Tubulin-Different-Phenotype (%): 2%
  Total Cell Count: 295
[4]
  Population Apoptotic (%): 83%
  Population Fragmented Nuclei (%): 19%
  Population Healthy Nuclei (%): 76%
  Population Hoechst High Intensity Objects (%): 0%
  Population Membrane Permeable-Phenotype (%): 7%
  Population Mitochondria Different-Phenotype (%): 0%
  Population Normal (%): 100%
  Population Pyknosed Nuclei (%): 4%
  Total Cell Count: 141
[5]
  Population Apoptotic (%): 78%
  Population Fragmented Nuclei (%): 20%
  Population Healthy Nuclei (%): 70%
  Population Hoechst High Intensity Objects (%): 1%
  Population Membrane Permeable-Phenotype (%): 1%
  Population Mitochondria Different-Phenotype (%): 1%
  Population Mitotic Cells (%): 21%
  Population Normal (%): 98%
  Population Pyknosed Nuclei (%): 8%
  Population Tubulin-Different-Phenotype (%): 1%
  Total Cell Count: 272
[6]
  Population Apoptotic (%): 63%
  Population Fragmented Nuclei (%): 14%
  Population Healthy Nuclei (%): 77%
  Population Hoechst High Intensity Objects (%): 0%
  Population Membrane Permeable-Phenotype (%): 4%
  Population Mitochondria Different-Phenotype (%): 5%
  Population Mitotic Cells (%): 36%
  Population Normal (%): 99%
  Population Tubulin-Different-Phenotype (%): 2%
  Total Cell Count: 137
[7]
  Population Apoptotic (%): 80%
  Population Fragmented Nuclei (%): 13%
  Population Healthy Nuclei (%): 79%
  Population Hoechst High Intensity Objects (%): 3%
  Population Membrane Permeable-Phenotype (%): 3%
  Population Mitochondria Different-Phenotype (%): 3%
  Population Mitotic Cells (%): 20%
  Population Normal (%): 96%
  Population Pyknosed Nuclei (%): 7%
  Population Tubulin-Different-Phenotype (%): 1%
  Total Cell Count: 365
[8]
  Population Apoptotic (%): 81%
  Population Fragmented Nuclei (%): 15%
  Population Healthy Nuclei (%): 77%
  Population Hoechst High Intensity Objects (%): 0%
  Population Membrane Permeable-Phenotype (%): 8%
  Population Mitochondria Different-Phenotype (%): 1%
  Population Mitotic Cells (%): 18%
  Population Normal (%): 99%
  Population Pyknosed Nuclei (%): 6%
  Population Tubulin-Different-Phenotype (%): 3%
  Total Cell Count: 164
[9]
  Population Apoptotic (%): 89%
  Population Fragmented Nuclei (%): 14%
  Population Healthy Nuclei (%): 75%
  Population Hoechst High Intensity Objects (%): 2%
  Population Membrane Permeable-Phenotype (%): 3%
  Population Mitochondria Different-Phenotype (%): 1%
  Population Mitotic Cells (%): 10%
  Population Normal (%): 97%
  Population Pyknosed Nuclei (%): 9%
  Population Tubulin-Different-Phenotype (%): 1%
  Total Cell Count: 403
[10]
  Population Apoptotic (%): 85%
  Population Fragmented Nuclei (%): 16%
  Population Healthy Nuclei (%): 72%
  Population Hoechst High Intensity Objects (%): 1%
  Population Membrane Permeable-Phenotype (%): 5%
  Population Mitochondria Different-Phenotype (%): 3%
  Population Mitotic Cells (%): 15%
  Population Normal (%): 98%
  Population Pyknosed Nuclei (%): 10%
  Population Tubulin-Different-Phenotype (%): 4%
  Total Cell Count: 190
[11]
  Population Apoptotic (%): 90%
  Population Fragmented Nuclei (%): 15%
  Population Healthy Nuclei (%): 77%
  Population Hoechst High Intensity Objects (%): 1%
  Population Membrane Permeable-Phenotype (%): 4%
  Population Mitochondria Different-Phenotype (%): 3%
  Population Mitotic Cells (%): 10%
  Population Normal (%): 98%
  Population Pyknosed Nuclei (%): 7%
  Population Tubulin-Different-Phenotype (%): 2%
  Total Cell Count: 554
[12]
  Population Apoptotic (%): 81%
  Population Fragmented Nuclei (%): 12%
  Population Healthy Nuclei (%): 78%
  Population Hoechst High Intensity Objects (%): 0%
  Population Membrane Permeable-Phenotype (%): 7%
  Population Mitochondria Different-Phenotype (%): 1%
  Population Mitotic Cells (%): 18%
  Population Normal (%): 100%
  Population Pyknosed Nuclei (%): 9%
  Population Tubulin-Different-Phenotype (%): 3%
  Total Cell Count: 238
